Values joined by “and” are separate entries in the source; they are usually repeats but may differ in a detail not shown here. Equal values may be shown once.
Legend:
Format in all cases: functional
[1] = species on record: Homo sapiens; experiment: Ability of 1 mM to reduce affinity of hemoglobin for oxygen is assessed from 50% partial pressure of oxygen in membrane free hemoglobin solution
Summary of the method: (§1)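 Membrane-free hemoglobin: erythrocytes washed five times in 0.15 M NaCl, lysed in 5 volumes of water, filtered through paper and then down to 0.22 µm. Compound dissolved in 0.1 M HEPES, pH 7.4, hemoglobin added to a final 12.5 ± 0.5 µM, incubated 30 min at 37 °C. P50 taken from the O2-dissociation curve. Initial screen at 1 mM in duplicate.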

[2] = species on record: Homo sapiens; experiment: Ability of 1 mM compound to reduce affinity of hemoglobin for oxygen is assessed from 50% partial pressure of oxygen in intact red cells
Summary of the method: (§2)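 Intact red cells: 30-µL aliquots of fresh heparinized normal whole blood added to 5 mL of compound diluted in 0.1 M HEPES, pH 7.4; final hemoglobin 12.5 ± 0.5 µM by spectrophotometry. Equilibrated 30 min at 37 °C, then oxygenated in the instrument chamber. P50 (mmHg PO2 at 50% deoxygenation) read from the O2-dissociation curve. Initial screen at 1 mM in duplicate.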

[3] = biological target: Hemoglobin HbA (Homo sapiens) (UniProt P69905+P68871); experiment: Ratio of effect of compound on affinity of hemoglobin for oxygen to that of control
Chain of Hemoglobin HbA (Homo sapiens) (P68871 2-147 partner limits assumed): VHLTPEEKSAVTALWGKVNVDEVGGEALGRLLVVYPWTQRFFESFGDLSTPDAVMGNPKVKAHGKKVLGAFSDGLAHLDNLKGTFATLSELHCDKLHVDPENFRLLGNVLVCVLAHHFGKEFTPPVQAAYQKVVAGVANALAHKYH
Chain of Hemoglobin HbA (Homo sapiens) (P69905 2-142 limits assumed): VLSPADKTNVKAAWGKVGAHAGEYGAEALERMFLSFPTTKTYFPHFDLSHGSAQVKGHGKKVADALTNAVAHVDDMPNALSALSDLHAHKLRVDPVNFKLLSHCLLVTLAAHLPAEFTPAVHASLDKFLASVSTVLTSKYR
Summary of the method: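 Mean P50 with compound divided by mean P50 of the respective controls. P50 measured from O2-dissociation curves at 37 °C after 30 min in 0.1 M HEPES, pH 7.4, with hemoglobin at 12.5 ± 0.5 µM, in intact red cells or membrane-free hemoglobin.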

[4] = species on record: Homo sapiens; experiment: Ability of 0.5 mM to reduce affinity of hemoglobin for oxygen is assessed from 50% partial pressure of oxygen in membrane free hemoglobin solution; summary of the method: as §1
[5] = species on record: Homo sapiens; experiment: Ability of 0.5 mM to reduce affinity of hemoglobin for oxygen is assessed from 50% partial pressure of oxygen in intact red cells; summary of the method: as §2
[6] = species on record: Homo sapiens; experiment: Ability of 1 mM to reduce affinity of hemoglobin for oxygen is assessed from 50% partial pressure of oxygen in intact red cells; summary of the method: as §2
[7] = species on record: Homo sapiens; experiment: Ability of 1 mm to reduce affinity of hemoglobin for oxygen is assessed from 50% partial pressure of oxygen in intact red cells; summary of the method: as §2
[8] = species on record: Homo sapiens; experiment: Ability of 0.5 mm to reduce affinity of hemoglobin for oxygen is assessed from 50% partial pressure of oxygen in intact red cells; summary of the method: as §2
[9] = species on record: Homo sapiens; experiment: Ability of 0.05 mM to reduce affinity of hemoglobin for oxygen is assessed from 50% partial pressure of oxygen in membrane free hemoglobin solution; summary of the method: as §1
[10] = species on record: Homo sapiens; experiment: Ability of 0.2 mM to reduce affinity of hemoglobin for oxygen is assessed from 50% partial pressure of oxygen in intact red cells; summary of the method: as §2
[11] = species on record: Homo sapiens; experiment: Ability of 0.1 mM to reduce affinity of hemoglobin for oxygen is assessed from 50% partial pressure of oxygen in membrane free hemoglobin solution; summary of the method: as §1
[12] = species on record: Homo sapiens; experiment: Ability of 0.05 mM to reduce affinity of hemoglobin for oxygen is assessed from 50% partial pressure of oxygen in intact red cells; summary of the method: as §2
[13] = species on record: Homo sapiens; experiment: Ability of 0.1 mM to reduce affinity of hemoglobin for oxygen is assessed from 50% partial pressure of oxygen in intact red cells; summary of the method: as §2
[14] = species on record: Homo sapiens; experiment: Ability of 0.2 mM to reduce affinity of hemoglobin for oxygen is assessed from 50% partial pressure of oxygen in membrane free hemoglobin solution; summary of the method: as §1

SMILES | Ratio [3] | P50 [1] [mmHg] | P50 [2] [mmHg] | P50 [4] [mmHg] | other results
CC(C)(Oc1ccc(NC(=N)Nc2ccc(Cl)cc2)cc1)C(=O)O | 1.14 and 1.39 | 9 | 16 |  | 
CC(C)(Oc1ccc(NC(=O)Nc2ccc(O)cc2)cc1)C(=O)O | 1.68 and 1.21 | 11 | 8.5 |  | 
CC(C)(Oc1ccc(NC(=O)Nc2ccccc2)cc1)C(=O)O | 1.42 and 1.05 | 10 | 10 |  | 
CC(C)(Oc1ccc(NC(=O)Nc2cc(Cl)c(Cl)c(Cl)c2)cc1)C(=O)O |  |  |  |  | P50 [9]: 16.2 mmHg; P50 [10]: 60 mmHg; P50 [11]: 28.5 mmHg; P50 [12]: 27.5 mmHg; P50 [13]: 35 mmHg; P50 [14]: 57.2 mmHg
CCOC(=O)Nc1ccc(NC(=O)Nc2ccc(OC(C)(C)C(=O)O)cc2)cc1 | 1.61 and 1.27 | 10.5 | 11.5 |  | 
CC(C)(Oc1ccc(-c2ccccc2)cc1)C(=O)O | 1 and 1.63 | 7 | 15.5 |  | 
CC(C)(Oc1ccc(NC(=O)Nc2ccc(C=O)cc2)cc1)C(=O)O | 2.3 and 2.15 | 15 | 20.5 |  | 
CC(C)(Oc1ccc(CC(NC(=O)c2ccc(Cl)cc2)C(=O)O)cc1)C(=O)O (configuration not stated) | 1.07 and 1.26 | 7.5 | 12 |  | 
COc1ccc(NC(=O)Nc2ccc(OC(C)(C)C(=O)O)cc2)cc1 | 2.11 and 1.25 | 19 | 12.5 |  | 
CC(C)(Oc1ccc(NC(=O)Nc2cc(Cl)c(Cl)cc2Cl)cc1)C(=O)O |  |  |  |  | P50 [9]: 9 mmHg; P50 [10]: 31 mmHg; P50 [11]: 12 mmHg; P50 [12]: 14.25 mmHg; P50 [13]: 17.75 mmHg; P50 [14]: 16.8 mmHg
CC(=O)Oc1ccc(NC(=O)Nc2ccc(OC(C)(C)C(=O)O)cc2)cc1 | 1.64 and 1.77 | 11.5 | 16 |  | 
CC(C)(Oc1ccc(CCNC(=O)c2ccc(Cl)cc2)cc1)C(=O)O [BEZAFIBRATE] | 1.63 [middle of 4 runs] | 14.2 |  | 9 | P50 [5]: 14.5 mmHg; P50 [6]: 17 mmHg
CC(C)(Oc1ccc(NC(=O)Nc2ccc(Cl)cc2)cc1)C(=O)O | 2.7 and 1.64 | 21.8 | 19.5 |  | 
O=C(O)COc1ccc(NC(=O)Nc2ccc(Cl)c(Cl)c2)cc1 | 1.14 [middle of 4 runs] |  |  | 10 | P50 [10]: 11.5 mmHg; P50 [5]: 13 mmHg; P50 [14]: 8 mmHg
CC(C)(Oc1ccc(CCNC(=O)c2cc(Cl)cc(Cl)c2)cc1)C(=O)O | 1.78 and 1.42 and 2.33 | 12.5 |  | 10 | P50 [5]: 17.75 mmHg; P50 [6]: 22.75 mmHg
CC(C)(Oc1ccc(NC(=O)Nc2cc(F)cc(F)c2)cc1)C(=O)O | 1.99 [middle of 4 runs] | 15.2 |  | 12.2 | P50 [5]: 15 mmHg; P50 [6]: 21 mmHg
CC(C)(Oc1ccc(NC(=O)Nc2ccc(Cl)c([N+](=O)[O-])c2)cc1)C(=O)O | 5.43 [middle of 4 runs] | 43.5 |  | 30 | P50 [5]: 40 mmHg; P50 [6]: 52.5 mmHg

The next lines start with results.

Ratio [3] | SMILES | P50 [1] [mmHg] | P50 [2] [mmHg] | P50 [4] [mmHg] | other results
2.53 [middle of 4 runs] | Cc1ccc(NC(=O)Nc2ccc(OC(C)(C)C(=O)O)cc2)cc1C | 27.2 | 18.5 | 16.5 | P50 [5]: 14.5 mmHg
2.34 [middle of 4 runs] | CC(C)(Oc1ccc(NC(=O)c2cc(Cl)cc(Cl)c2)cc1)C(=O)O | 16 |  | 12.2 | P50 [5]: 19.66 mmHg; P50 [6]: 25.33 mmHg
2.79 [middle of 4 runs] | CC(C)(Oc1ccc(NC(=O)Nc2ccc([N+](=O)[O-])cc2)cc1)C(=O)O | 19 |  | 13 | P50 [7]: 26.5 mmHg; P50 [8]: 21 mmHg
1.14 and 1.36 | CC(C)(Oc1ccc(NC(=O)CNC(=O)c2ccc(Cl)cc2)cc1)C(=O)O | 8.5 | 12 |  | 
2.15 and 1.05 | CC(C)(Oc1ccc(NC(=O)Nc2ccc3c(c2)OCO3)cc1)C(=O)O | 14 |  |  | P50 [6]: 9.5 mmHg
2.88 and 1.72 | Cc1ccc(NC(=O)Nc2ccc(OC(C)(C)C(=O)O)cc2)cc1 | 26 | 15.5 |  | 
2.89 and 1.5 | CC(C)(Oc1ccc(NC(=O)Nc2cccc(Cl)c2)cc1)C(=O)O | 22 | 17.75 |  | 
2.07 and 1 | COc1ccc(NC(=O)Nc2ccc(OC(C)(C)C(=O)O)cc2)cc1OC | 14.5 | 8.5 |  | 
4.43 [middle of 4 runs] | CC(C)(Oc1ccc(NC(=O)Nc2cc(Cl)cc(Cl)c2)cc1)C(=O)O |  |  | 44.5 | P50 [10]: 22.75 mmHg; P50 [5]: 51 mmHg; P50 [14]: 20.5 mmHg
2 and 1.38 | CC(C)(Oc1ccc(NC(=O)Nc2ccc(F)cc2)cc1)C(=O)O | 18 | 12.5 |  | 
1.91 and 1.42 | CC(C)(Oc1ccc(NC(=O)Nc2ccccc2O)cc1)C(=O)O | 12.5 | 10 |  | 
1 and 1.26 | Cc1cc(C)c(NC(=O)Nc2ccc(OC(C)(C)C(=O)O)cc2)c(C)c1 | 6.5 | 12 |  | 
1.75 and 1.42 | CC(C)(Oc1ccc(NC(=O)Nc2ccccc2Cl)cc1)C(=O)O | 14.2 | 16.2 |  | 
2.56 [middle of 4 runs] | CC(C)(Oc1ccc(NC(=O)Nc2cc(Cl)ccc2Cl)cc1)C(=O)O |  |  | 18 | P50 [10]: 15.83 mmHg; P50 [5]: 23.75 mmHg; P50 [14]: 11.5 mmHg
1.14 and 1 | CC(C)(Oc1ccc(NC(=O)Nc2ccc(C(=O)O)cc2)cc1)C(=O)O | 8 | 9 |  | 
1.27 and 1.84 | CC(C)(Oc1ccc(NC(=O)COc2ccc(Cl)cc2)cc1)C(=O)O | 9.25 | 17.5 |  | 
1.64 and 1.05 | COc1cc(NC(=O)Nc2ccc(OC(C)(C)C(=O)O)cc2)cc(OC)c1OC | 11.5 | 9.5 |  | 
1.34 and 1.64 | CC(C)(Oc1ccc(NS(=O)(=O)Cc2ccccc2)cc1)C(=O)O | 9.16 | 11.5 |  | 
2.04 [middle of 4 runs] | CC(C)(Oc1ccc(NC(=O)Nc2ccc(Cl)cc2Cl)cc1)C(=O)O |  |  | 15.5 | P50 [10]: 14.75 mmHg; P50 [5]: 21.25 mmHg; P50 [14]: 9.75 mmHg
5.35 [middle of 4 runs] | CC(C)(Oc1ccc(NC(=O)c2ccc(Cl)cc2)cc1)C(=O)O | 39 |  | 27 | P50 [6]: 37.5 mmHg and 19 mmHg
3.61 and 4.21 | CC(C)(Oc1ccc(NC(=O)Nc2cc([N+](=O)[O-])ccc2Cl)cc1)C(=O)O | 23.5 | 40 |  | 
2.29 [middle of 4 runs] | CC(C)(Oc1ccc(NC(=O)Nc2ccc(Cl)c(Cl)c2)cc1)C(=O)O |  |  | 28.5 | P50 [10]: 15.5 mmHg; P50 [5]: 23.5 mmHg; P50 [14]: 14.2 mmHg
2.46 [middle of 4 runs] | CC(C)(Oc1ccc(NC(=O)Nc2cccc(Cl)c2Cl)cc1)C(=O)O |  |  | 16 | P50 [10]: 18.5 mmHg; P50 [14]: 12.5 mmHg

Reference: ChEMBL document CHEMBL1124654, “Synthesis and investigation of effects of 2-[4- [[(arylamino)carbonyl]amino]phenoxy]-2-methylpropionic acids on the affinity of hemoglobin for oxygen: structure-activity relationships” (1989)
